PMC6828636 (European Journal of Drug Metabolism and Pharmacokinetics, 2019)
Where two headings read alike, the source gives them in different places.

Tests used:
[1] = target: T1, UGT1A1 (Homo sapiens, UniProt P22309); experiment: UGT1A1 inhibition in human liver microsomes; type: in vitro ADME; settings: read-out: IC50, UGT1A1, substrate estradiol
T1 sequence (P22309 26-533): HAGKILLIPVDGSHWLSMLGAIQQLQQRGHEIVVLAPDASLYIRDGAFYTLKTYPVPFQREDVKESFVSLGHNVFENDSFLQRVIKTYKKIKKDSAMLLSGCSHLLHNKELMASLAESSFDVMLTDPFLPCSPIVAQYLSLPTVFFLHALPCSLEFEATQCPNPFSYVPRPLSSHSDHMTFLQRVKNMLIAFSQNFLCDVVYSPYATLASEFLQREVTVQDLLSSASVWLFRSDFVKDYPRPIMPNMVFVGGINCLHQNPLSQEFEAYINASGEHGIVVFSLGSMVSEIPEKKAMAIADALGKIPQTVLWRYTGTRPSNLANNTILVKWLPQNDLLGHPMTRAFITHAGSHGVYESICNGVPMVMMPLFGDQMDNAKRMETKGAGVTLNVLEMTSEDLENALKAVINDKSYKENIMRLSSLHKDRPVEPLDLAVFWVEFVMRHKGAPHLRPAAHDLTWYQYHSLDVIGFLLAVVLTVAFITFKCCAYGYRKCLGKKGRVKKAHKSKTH
Outline: (§1)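 Glucuronidation of UGT-selective substrates was measured in human liver microsomes with and without test compound, using a rank-order approach. Standard inhibitors for each isoform were incubated in parallel as positive controls.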

[2] = target: CYP2C9 (Homo sapiens, UniProt P11712); experiment: CYP2C9 inhibition in human liver microsomes; type: in vitro ADME; settings: read-out: IC50, CYP2C9; human liver microsomes; substrate diclofenac
CYP2C9, sequence (P11712 whole entry, canonical isoform): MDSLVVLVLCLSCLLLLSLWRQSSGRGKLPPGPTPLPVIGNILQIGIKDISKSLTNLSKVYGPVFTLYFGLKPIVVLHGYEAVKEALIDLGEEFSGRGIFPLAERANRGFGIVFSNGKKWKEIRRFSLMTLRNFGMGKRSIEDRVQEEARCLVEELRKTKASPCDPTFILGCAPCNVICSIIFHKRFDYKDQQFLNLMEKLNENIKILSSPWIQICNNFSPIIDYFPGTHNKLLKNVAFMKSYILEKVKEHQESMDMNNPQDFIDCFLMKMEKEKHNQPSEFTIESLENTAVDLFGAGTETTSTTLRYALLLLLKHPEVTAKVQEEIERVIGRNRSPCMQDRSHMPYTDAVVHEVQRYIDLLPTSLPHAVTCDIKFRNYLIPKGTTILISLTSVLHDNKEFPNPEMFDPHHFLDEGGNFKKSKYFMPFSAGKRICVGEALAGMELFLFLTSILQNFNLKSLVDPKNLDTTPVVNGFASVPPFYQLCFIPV
Outline: (§2)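 Pooled human liver microsomes were incubated with standard CYP-selective substrates, with and without test compound at 0.03–100 μM. Standard selective inhibitors for each isoform ran in parallel as positive controls. Read-out was IC50. For CYP3A4 only, time-dependent inhibition was also tested after 30 min preincubation, using midazolam and testosterone as substrates.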

[3] = target: T2, CYP2A6 (Homo sapiens, UniProt P11509); experiment: CYP2A6 inhibition in human liver microsomes; type: in vitro ADME; settings: read-out: IC50, CYP2A6; human liver microsomes; substrate coumarin
T2 sequence (P11509 1-494): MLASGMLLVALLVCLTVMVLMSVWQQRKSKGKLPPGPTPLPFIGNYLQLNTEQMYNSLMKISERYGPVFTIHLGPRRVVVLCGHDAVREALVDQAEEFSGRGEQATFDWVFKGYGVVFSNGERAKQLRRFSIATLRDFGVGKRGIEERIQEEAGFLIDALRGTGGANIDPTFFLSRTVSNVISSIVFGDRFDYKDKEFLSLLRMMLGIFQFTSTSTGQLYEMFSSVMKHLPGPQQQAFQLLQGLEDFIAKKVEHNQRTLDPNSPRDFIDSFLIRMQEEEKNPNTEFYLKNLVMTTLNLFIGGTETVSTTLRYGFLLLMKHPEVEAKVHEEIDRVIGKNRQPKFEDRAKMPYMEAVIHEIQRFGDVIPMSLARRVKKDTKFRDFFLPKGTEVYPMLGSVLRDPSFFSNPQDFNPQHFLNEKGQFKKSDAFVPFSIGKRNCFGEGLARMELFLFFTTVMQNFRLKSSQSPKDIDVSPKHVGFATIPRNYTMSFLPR
Outline: as §2

[4] = target: CYP2D6 (Homo sapiens, UniProt P10635); experiment: CYP2D6 inhibition in human liver microsomes; type: in vitro ADME; settings: read-out: IC50, CYP2D6; human liver microsomes; substrate dextromethorphan
CYP2D6, sequence (P10635 whole entry): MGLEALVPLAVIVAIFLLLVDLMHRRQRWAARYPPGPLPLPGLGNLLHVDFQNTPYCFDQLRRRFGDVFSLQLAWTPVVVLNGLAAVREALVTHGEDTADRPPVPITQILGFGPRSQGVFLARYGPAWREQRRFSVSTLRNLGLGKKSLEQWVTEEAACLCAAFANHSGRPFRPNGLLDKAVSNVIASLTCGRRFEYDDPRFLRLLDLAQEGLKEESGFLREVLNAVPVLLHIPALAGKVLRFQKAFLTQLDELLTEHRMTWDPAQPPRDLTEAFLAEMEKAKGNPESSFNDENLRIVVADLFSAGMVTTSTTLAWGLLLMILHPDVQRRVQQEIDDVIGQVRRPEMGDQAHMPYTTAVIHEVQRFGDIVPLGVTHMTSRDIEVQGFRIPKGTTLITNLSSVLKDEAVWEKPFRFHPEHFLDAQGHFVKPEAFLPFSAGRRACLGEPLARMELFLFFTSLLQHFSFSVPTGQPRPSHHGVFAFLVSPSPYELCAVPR
Outline: as §2

[5] = target: T3, CYP1A2 (Homo sapiens, UniProt P05177); experiment: biochemical; type: in vitro ADME; settings: read-out: IC50, CYP1A2; human liver microsomes; substrate phenacetin
T3 sequence (P05177 1-516): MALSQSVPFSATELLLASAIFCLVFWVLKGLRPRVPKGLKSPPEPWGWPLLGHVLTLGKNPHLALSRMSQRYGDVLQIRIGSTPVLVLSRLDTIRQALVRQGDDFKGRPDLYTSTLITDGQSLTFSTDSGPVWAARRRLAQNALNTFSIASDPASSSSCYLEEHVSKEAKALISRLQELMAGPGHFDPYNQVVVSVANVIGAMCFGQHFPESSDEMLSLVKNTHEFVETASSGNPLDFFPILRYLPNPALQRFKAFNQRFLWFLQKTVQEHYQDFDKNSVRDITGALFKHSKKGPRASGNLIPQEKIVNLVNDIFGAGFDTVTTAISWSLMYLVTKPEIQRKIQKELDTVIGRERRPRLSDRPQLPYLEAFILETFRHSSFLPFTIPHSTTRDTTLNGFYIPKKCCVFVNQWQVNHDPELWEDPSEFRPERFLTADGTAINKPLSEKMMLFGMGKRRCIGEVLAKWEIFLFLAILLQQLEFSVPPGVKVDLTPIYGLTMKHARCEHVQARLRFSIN

[6] = target: T4, CYP2B6 (Homo sapiens, UniProt P20813); experiment: biochemical; type: in vitro ADME; settings: read-out: IC50, CYP2B6; human liver microsomes; substrate bupropion
T4 sequence (P20813 1-491): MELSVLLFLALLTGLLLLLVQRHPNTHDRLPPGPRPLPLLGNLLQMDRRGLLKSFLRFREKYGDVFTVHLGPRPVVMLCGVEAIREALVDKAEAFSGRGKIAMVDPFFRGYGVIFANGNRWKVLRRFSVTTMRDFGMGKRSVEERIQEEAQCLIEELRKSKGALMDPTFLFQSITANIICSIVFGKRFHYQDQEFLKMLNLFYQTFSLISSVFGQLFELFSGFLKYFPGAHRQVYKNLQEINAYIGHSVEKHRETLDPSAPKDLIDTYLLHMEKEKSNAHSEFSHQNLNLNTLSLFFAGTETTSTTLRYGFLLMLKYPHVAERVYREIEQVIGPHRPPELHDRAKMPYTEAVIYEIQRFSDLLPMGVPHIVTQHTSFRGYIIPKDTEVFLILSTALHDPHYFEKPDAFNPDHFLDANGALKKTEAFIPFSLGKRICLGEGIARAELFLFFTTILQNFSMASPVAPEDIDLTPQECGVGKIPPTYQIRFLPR

[7] = target: CYP3A4 (Homo sapiens, UniProt P08684); experiment: CYP3A4 inhibition in human liver microsomes; type: in vitro ADME; settings: human liver microsomes
CYP3A4, sequence (P08684 whole entry): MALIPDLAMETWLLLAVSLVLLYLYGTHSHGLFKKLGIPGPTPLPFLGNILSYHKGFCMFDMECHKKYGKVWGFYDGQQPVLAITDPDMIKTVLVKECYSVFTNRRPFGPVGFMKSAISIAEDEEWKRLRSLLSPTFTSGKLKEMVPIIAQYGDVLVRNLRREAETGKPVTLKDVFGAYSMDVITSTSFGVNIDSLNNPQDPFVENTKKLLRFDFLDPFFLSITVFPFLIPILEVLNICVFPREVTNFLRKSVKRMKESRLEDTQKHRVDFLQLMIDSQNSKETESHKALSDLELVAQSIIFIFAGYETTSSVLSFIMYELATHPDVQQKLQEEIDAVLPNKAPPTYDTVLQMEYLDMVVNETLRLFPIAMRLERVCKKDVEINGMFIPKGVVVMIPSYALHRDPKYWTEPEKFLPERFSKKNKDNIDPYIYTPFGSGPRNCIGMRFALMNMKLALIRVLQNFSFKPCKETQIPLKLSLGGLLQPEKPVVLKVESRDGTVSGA
Outline: as §2

[8] = target: CYP2E1 (Homo sapiens, UniProt P05181); experiment: CYP2E1 inhibition in human liver microsomes; type: in vitro ADME; settings: read-out: IC50, CYP2E1; human liver microsomes; substrate chlorzoxazone
CYP2E1, sequence (P05181 whole entry): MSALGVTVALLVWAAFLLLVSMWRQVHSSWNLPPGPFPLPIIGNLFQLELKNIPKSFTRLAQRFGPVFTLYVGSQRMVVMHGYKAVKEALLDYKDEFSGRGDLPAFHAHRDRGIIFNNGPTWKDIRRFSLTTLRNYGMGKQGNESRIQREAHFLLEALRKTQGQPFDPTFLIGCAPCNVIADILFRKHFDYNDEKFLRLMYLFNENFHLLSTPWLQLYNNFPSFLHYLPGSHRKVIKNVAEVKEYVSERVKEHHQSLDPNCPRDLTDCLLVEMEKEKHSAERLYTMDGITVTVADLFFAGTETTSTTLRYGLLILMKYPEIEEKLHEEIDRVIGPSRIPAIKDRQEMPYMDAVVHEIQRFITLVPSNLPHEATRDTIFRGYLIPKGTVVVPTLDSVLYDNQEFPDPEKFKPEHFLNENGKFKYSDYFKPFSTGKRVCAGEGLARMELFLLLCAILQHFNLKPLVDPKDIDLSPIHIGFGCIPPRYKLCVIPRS
Outline: as §2

[9] = target: T5, CYP2C8 (Homo sapiens, UniProt P10632); experiment: CYP2C8 inhibition in human liver microsomes; type: in vitro ADME; settings: read-out: IC50, CYP2C8; human liver microsomes; substrate amodiaquine
T5 sequence (P10632 1-490): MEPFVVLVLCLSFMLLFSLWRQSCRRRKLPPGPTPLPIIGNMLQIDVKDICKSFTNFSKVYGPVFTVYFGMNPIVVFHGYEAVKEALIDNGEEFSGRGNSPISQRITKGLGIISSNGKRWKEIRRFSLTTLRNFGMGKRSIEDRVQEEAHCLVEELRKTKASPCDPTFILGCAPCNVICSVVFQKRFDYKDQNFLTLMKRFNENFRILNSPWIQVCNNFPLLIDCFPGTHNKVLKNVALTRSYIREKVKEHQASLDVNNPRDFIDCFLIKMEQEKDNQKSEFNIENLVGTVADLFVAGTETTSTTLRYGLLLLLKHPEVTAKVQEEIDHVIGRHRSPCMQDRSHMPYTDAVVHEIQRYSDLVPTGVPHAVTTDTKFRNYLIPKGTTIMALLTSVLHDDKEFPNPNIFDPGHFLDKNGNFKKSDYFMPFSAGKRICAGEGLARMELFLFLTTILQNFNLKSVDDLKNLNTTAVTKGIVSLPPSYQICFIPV
Outline: as §2

[10] = target: CYP2C19 (Homo sapiens, UniProt P33261); experiment: CYP2C19 inhibition in human liver microsomes; type: in vitro ADME; settings: read-out: IC50, CYP2C19; human liver microsomes; substrate S-mephenytoin
CYP2C19, sequence (P33261 whole entry): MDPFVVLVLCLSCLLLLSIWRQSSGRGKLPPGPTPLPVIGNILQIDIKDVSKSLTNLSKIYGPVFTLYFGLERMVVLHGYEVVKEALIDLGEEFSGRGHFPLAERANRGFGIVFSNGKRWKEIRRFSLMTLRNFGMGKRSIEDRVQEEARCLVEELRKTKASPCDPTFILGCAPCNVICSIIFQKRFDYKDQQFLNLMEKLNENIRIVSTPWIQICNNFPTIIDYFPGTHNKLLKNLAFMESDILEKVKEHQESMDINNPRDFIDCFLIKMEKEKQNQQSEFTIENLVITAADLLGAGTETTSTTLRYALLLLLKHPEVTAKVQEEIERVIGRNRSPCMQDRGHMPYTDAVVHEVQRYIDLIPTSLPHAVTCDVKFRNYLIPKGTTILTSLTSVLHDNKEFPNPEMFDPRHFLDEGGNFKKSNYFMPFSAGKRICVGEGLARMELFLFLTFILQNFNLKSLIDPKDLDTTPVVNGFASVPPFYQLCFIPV
Outline: as §2

[11] = Clinical plasma and intestinal concentrations of darolutamide; parameters: species or system human
[12] = target: UGT1A9 (Homo sapiens, UniProt O60656); experiment: UGT1A9 inhibition in human liver microsomes; type: in vitro ADME
UGT1A9, sequence (O60656 26-530): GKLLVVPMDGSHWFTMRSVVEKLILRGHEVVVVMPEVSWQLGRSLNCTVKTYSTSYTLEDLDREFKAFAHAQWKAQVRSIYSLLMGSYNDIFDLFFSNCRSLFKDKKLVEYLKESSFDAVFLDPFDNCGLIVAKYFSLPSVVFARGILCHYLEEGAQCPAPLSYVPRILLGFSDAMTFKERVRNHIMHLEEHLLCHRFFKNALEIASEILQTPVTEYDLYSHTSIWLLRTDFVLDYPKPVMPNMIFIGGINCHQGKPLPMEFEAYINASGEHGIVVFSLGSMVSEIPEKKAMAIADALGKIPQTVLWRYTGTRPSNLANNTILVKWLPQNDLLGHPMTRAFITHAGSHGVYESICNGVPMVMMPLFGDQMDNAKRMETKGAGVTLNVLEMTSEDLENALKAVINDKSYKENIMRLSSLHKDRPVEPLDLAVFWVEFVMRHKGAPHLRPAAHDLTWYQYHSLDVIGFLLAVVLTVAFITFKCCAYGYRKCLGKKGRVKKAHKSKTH
Outline: as §1

[13] = type: in vivo, human; settings: healthy male volunteers
[14] = cited from earlier work
[15] = Phase I study: darolutamide effect on rosuvastatin pharmacokinetics; type: in vivo, human
[16] = read-out: IC50, CYP3A4 (with pre-incubation), substrate midazolam, 30 min pre-incubation
[17] = read-out: IC50, CYP3A4 (with pre-incubation), substrate testosterone, 30 min pre-incubation
[18] = read-out: IC50, CYP3A4, substrate midazolam
[19] = read-out: IC50, CYP3A4, substrate testosterone
[20] = midazolam 1 mg and dabigatran etexilate 75 mg cocktail, darolutamide 600 mg

| Compound | IC50 [1] | IC50 [2] | IC50 [3] | IC50 [4] | IC50 [5] | IC50 [6] | IC50 [7, 16] | IC50 [7, 17] | IC50 [7, 18] | IC50 [7, 19] | IC50 [8] | IC50 [9] | IC50 [10] | plasma concentration of unbound drug [11] | tmax in the presence and absence of darolutamide [13] | t½ in the presence and absence of darolutamide [13] | reduction in Cmax with co-administered darolutamide versus alone [13, 20] | further results |
| --- | --- | --- | --- | --- | --- | --- | --- | --- | --- | --- | --- | --- | --- | --- | --- | --- | --- | --- |
| C[C@@H](Cn1ccc(-c2ccc(C#N)c(Cl)c2)n1)NC(=O)c1cc([C@@H](C)O)[nH]n1 [(S,R)-darolutamide] | 26.5 µM | 22.6 µM | > 50 µM | > 50 µM | > 50 µM | > 50 µM | > 50 µM | > 50 µM | > 50 µM | > 50 µM | > 50 µM | 36.2 µM | 46.7 µM | < 600 nM | – | – | – | IC50 ([12]; read-out: IC50, UGT1A9, substrate propofol): 12.5 µM; Ki ([12]; read-out: Ki, UGT1A9): 6.32 µM |
| C[C@H](O)c1cc(C(=O)N[C@@H](C)Cn2ccc(-c3ccc(C#N)c(Cl)c3)n2)n[nH]1 [(S,S)-darolutamide] | 31.7 µM | > 50 µM | > 50 µM | 40.2 µM | > 50 µM | > 50 µM | > 50 µM | > 50 µM | > 50 µM | > 50 µM | > 50 µM | 46.3 µM | > 50 µM | < 600 nM | – | – | – | – |
| Cc1ncc2n1-c1ccc(Cl)cc1C(c1ccccc1F)=NC2 [midazolam] | – | – | – | – | – | – | – | – | – | – | – | – | – | – | comparable | comparable | ~32% | – |
| [H]/N=C(/N)c1ccc(NCc2nc3cc(C(=O)N(CCC(=O)O)c4ccccn4)ccc3n2C)cc1 [non-conjugated dabigatran, dabigatran] | – | – | – | – | – | – | – | – | – | – | – | – | – | – | comparable | comparable | 16% | reduction in AUC with co-administered darolutamide versus alone [13, 20]: 9% |
| CC(C)c1nc(N(C)S(C)(=O)=O)nc(-c2ccc(F)cc2)c1/C=C/[C@@H](O)C[C@@H](O)CC(=O)O [rosuvastatin] | – | – | – | – | – | – | – | – | – | – | – | – | – | – | – | – | – | fraction absorbed (fa) [14]: 0.5; AUC(0–24) ([14]; single dose of 5 mg rosuvastatin, healthy subjects, fasted condition): 19.2 ng·h/mL; effect of darolutamide comedication on t½ ([15]; healthy subjects): did not affect; increase in rosuvastatin exposure with darolutamide ([15]; healthy subjects, rosuvastatin 5 mg, darolutamide 600 mg twice daily): approximately fivefold; observed exposure as % of the reported fasted AUC(0–24) ([15]; human, in vivo): 34%; incidence of treatment-emergent AEs, alone versus with concomitant darolutamide ([15]; single doses of rosuvastatin 5 mg): similar |
